High-throughput results (PubChem)
Most compounds without a hit are left out; they make up all but 2.9% or so of the library.
Kir21 inh – inhibitors of mouse Kir2.1 inward-rectifier potassium channel | 310,000 compounds, 0.85% hits | P35561 | B-score at 10 µM | HEK293-Kir2.1, FluxOR thallium flux fluorescence; stronger effect = lower value;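 active means fluorescence ratio B-score at or below minus 3 SD of library scores, with starting-brightness B-score within 2 SD, cut at about -4.2 in these data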;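 further: channel flux triggered by added potassium and thallium sulfate stimulus; B-score of peak minus minimum fluorescence over baseline after thallium stimulus; more negative B-score means stronger Kir2.1 block with less thallium influx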
TRPC4 block – TRPC4 (mouse) channel inhibition | Q9QUQ5 | HEK293 TRPC4beta/mu-opioid, DAMGO-evoked Fluo4 calcium flux; stronger effect = lower value | B-score at 10 µM | 300,000 compounds, 0.39% hits | AID 2247;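 active means B-score over 3 SD under the library average, no early fluorescence shift, positive overall ratio signal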
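Material: HEK293 cells with stable TRPC4beta plus mu-opioid receptor expression; probe or stimulus: DAMGO in two steps, submaximal then maximal; technique: Fluo4 calcium fluorescence by kinetic imaging, 5 s 1 Hz baseline; measure: integrated fluorescence ratio relative to baseline, converted to per-well B score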
TRPC6 inhibitor – blocks the mouse TRPC6 cation channel; Q61143; HEK293-TRPC6, membrane potential dye, ACh-evoked depolarization; stronger effect = lower value; B-score at 10 µM; 310,000 compounds, 1.1% hits;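 active means B-score under library mean minus 3 SD, initial fluorescence not abnormally high, positive integrated signal ratio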;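 further: B-score derived from integrated fluorescence ratio over the kinetic read; more negative B-score means stronger inhibition of depolarization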
TRPC4 PAM – allosteric potentiators of mouse TRPC4 channel | Q9QUQ5 | HEK293 TRPC4beta/mu-opioid, DAMGO EC20, Fluo-4 Ca2+ flux; stronger effect = higher value | B-score at 10 µM | 310,000 compounds, 0.42% hits;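 active means B-score of calcium response area above 5 SD of library B-scores, with initial fluorescence ratio within 5 SD of library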;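 further: B-score of integrated fluorescence ratio over time as area under calcium response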
TRPC4 act – opens the mouse TRPC4 cation channel; B-score at 10 µM; Q9QUQ5; HEK293 TRPC4beta/mu-opioid, Fluo4 calcium fluorescence; stronger effect = higher value; AID 2237; 310,000 compounds, 0.49% hits;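 active means B-score above 5 SD of library B-scores, and initial fluorescence ratio not above library mean plus 5 SD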;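 further: positive B-score marks a calcium rise read as TRPC4 activation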
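System: HEK293 cells stably co-expressing mouse TRPC4beta and mu-opioid receptor; Schedule: Fluo4 dye loading 45 min at room temperature, 110 s recording; Detection: Fluo4 fluorescence, kinetic; Evaluation: B-scored integrated calcium fluorescence ratio; Controls: buffer (low) and maximal DAMGO (high).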
TRPC6 act – activates the mouse TRPC6 cation channel; Q61143; HEK293-TRPC6 membrane potential dye fluorescence; stronger effect = higher value; B-score at 10 µM; 310,000 compounds, 0.13% hits;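 active means B-score of the integrated fluorescence ratio above library mean plus 3 SD, and starting fluorescence ratio within library mean plus 5 SD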;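 further: higher score means more depolarization so channel activation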
TRPC4 sel inh 2 – mouse TRPC4 off-target activity of TRPC6 inhibitors, second screen; shares compounds with TRPC6 inhibitor; HEK293 TRPC4/MOR, membrane potential dye fluorescence; channel activated by saturating DAMGO dose; inhibition, % at 10 µM; 920 compounds, 42% hits;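 active means compounds whose fluorescence signal differed from control wells by over 3 SD, either direction, in both duplicate plates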
TRPC4 spec – selectivity of TRPC6 inhibitors: effect on mouse TRPC4; shares compounds with TRPC6 inhibitor; HEK293 TRPC4/mu-opioid, membrane potential fluorescence; activity change, negative = inhibition, % at 10 µM; 920 compounds, 61% hits; AID 2777;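 active means rise or fall in signal beyond 3 SD of buffer-only wells in both replicate plates, either sign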;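 further: integrated kinetic ratio of fluorescence range over baseline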
HEK293 MPD ctr 2-1 – second check of TRPC6 inhibitor effects in parental HEK293 cells. shares compounds with TRPC6 inhibitor. parental HEK293 membrane potential dye fluorescence; maximal acetylcholine challenge after compound addition. signal change vs control, % at 10 µM. 920 compounds, 31% hits. AID 2779;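 active means membrane potential signal moving either way by over 3 SD of the maximum-effect control, in both duplicate plates, meaning non-specific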
HEK293 MPD ctr-1 – parental HEK293 nonspecific activity of TRPC6 inhibitors. shares compounds with TRPC6 inhibitor. parental HEK293 membrane potential dye fluorescence. membrane potential signal change, % at 10 µM. 920 compounds, 60% hits;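 active means membrane potential signal shifting up or down by more than 3 SD of buffer-only wells, on both duplicate plates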
HEK293 MPD ctr-2 – checks TRPC6 modulator effects in parental HEK293 cells | membrane potential dye fluorescence | 2,400 compounds, 51% hits | membrane potential signal change, % at 10 µM | shares compounds with TRPC6 inhibitor;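 active means membrane potential signal moves up or down beyond 5 SD from buffer-only wells, on both duplicate plates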
HEK293 MPD ctr 2-2 – parental HEK293 nonspecific activity of TRPC6 modulators, second screen; shares compounds with TRPC6 inhibitor; membrane potential dye fluorescence; after compound, maximal acetylcholine stimulation; inhibition, % at 10 µM; 2,400 compounds, 14% hits;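 active means membrane potential signal drops by more than 5 SD from the mean control signal, in both duplicate plates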;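 further: plate controls were acetylcholine ECmax control wells for no effect and buffer only wells for full effect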
TRPC4 ctr mod – selectivity of TRPC6 modulators against mouse TRPC4; 2,400 compounds, 69% hits; shares compounds with TRPC6 inhibitor; percent change from control (negative = decrease, positive = increase), % at 10 µM; HEK293 TRPC4/mu-opioid, membrane potential fluorescence;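 active means membrane potential signal moved up or down beyond 5 SD of buffer control wells, in both duplicate plates, actives on both sides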;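 further: plate controls were assay buffer wells for no effect and DAMGO maximal-effect wells for full effect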
TRPC4/MOR inh 2 – second check of whether TRPC6 modulators also affect mouse TRPC4; inhibition, % at 10 µM; AID 488928; HEK293 TRPC4/mu-opioid, membrane potential dye fluorescence; stimulated with maximal-effect DAMGO; 2,400 compounds, 55% hits; shares compounds with TRPC6 inhibitor;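 active means drop in membrane potential signal beyond 5 SD of the control wells in both duplicate plates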;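 further: TRPC4 counter screen for TRPC6 hits run under conditions tuned for TRPC6 not TRPC4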
TRPC6 block conf – mouse TRPC6 inhibitor confirmation; shares compounds with TRPC6 inhibitor; HEK293-TRPC6, membrane potential dye, ACh-evoked depolarization; inhibition, % at 10 µM; 3,300 compounds, 43% hits; AID 488960;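 active means fluorescence ratio falls more than 5 SD below the full-stimulation control mean, in both duplicate runs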;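 further: integrated fluorescence ratio of peak minus minimum over baseline after agonist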
TRPC6 act conf – confirmation of mouse TRPC6 activators. AID 488961. activation, % at 10 µM. HEK293-TRPC6 membrane potential dye fluorescence, FDSS. 2,800 compounds, 11% hits. shares compounds with TRPC6 inhibitor;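 active means ratio signal rise beyond 5 SD above unstimulated control wells' mean, seen in both duplicate runs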;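 further: plate controls were buffer EC0 wells for no effect and acetylcholine ECmax response for full effect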
* hit, by the source's call; i = inactive; · = no result shown; ! = a repeat was not active.

SMILES	Kir21 inh	TRPC4 block	TRPC6 inhibitor	TRPC4 PAM	TRPC4 act	TRPC6 act	HEK293 MPD ctr-2	HEK293 MPD ctr 2-2	TRPC4 ctr mod	TRPC4/MOR inh 2	TRPC6 block conf	TRPC6 act conf	others
N#CC[C@H](c1ccccc1)N1CCN(Cc2ccccc2)CCC1=O	0.48	i	i	i	i	i	·	·	·	·	·	·
Cc1cc(NC2CCCCC2)n2c(n1)nc1ccccc12	1.15	i	-5.5*	i	i	i	i	i	i	i	i	i
O=C1C2CC=CCC2C(=O)N1c1ccc(NCCc2ccc(O)cc2)c([N+](=O)[O-])c1 (stereo not drawn)	1.64	i	i	i	i	i	·	·	·	·	·	·
CCOC(=O)c1cc2c(=O)n3ccccc3nc2n(Cc2ccccc2)c1=N	-1.27	i	-7.88*	i	i	i	-146.5%*	i	-31.5%*	41.5%*	i	i
Cc1cc(/C=C2\SC(=S)NC2=O)c(C)n1-c1ccc(O)cc1	-2.31	i	i	i	i	27.3*	449.5%*	i	70.5%*	i	i	126.0%*
COc1ccc(CNC(=O)Cn2cc(C(F)(F)F)ccc2=O)cc1	0.03	i	i	i	i	i	·	·	·	·	·	·
CN(C)CCNc1nc2sc3c(c2c(=O)n1-c1ccc(F)cc1)CCCCC3	-1.86	i	-5.78*	i	i	i	i	i	i	50.5%*	i	i
CN(C)CCCN1c2ccccc2Sc2ccc(Cl)cc21	-7.91*	i	-5.64*!	i	i	i	i	i	7.5%*	78.5%*	60.5%*	i
CCc1cc(S(=O)(=O)N2CCN(C(=O)c3ccco3)CC2)ccc1OC	-1.46	i	i	i	i	i	·	·	·	·	·	·
CN1CCN(c2nc(-c3ccccc3O)nc3ccccc23)CC1	0.12	i	i	i	i	i	·	·	·	·	·	·
O=c1cc(C(F)(F)F)[nH]c2ccc(OC(F)(F)F)cc12	0.13	i	-7.12*	i	i	i	·	·	·	·	103.9%*	·	TRPC4 sel inh 2=i;TRPC4 spec=23.4%*;HEK293 MPD ctr 2-1=21.5%*;HEK293 MPD ctr-1=13.2%*
CCCCn1c(=NC(=O)c2ccco2)c(C(=O)OCC)cc2c(=O)n3ccccc3nc21	0.56	i	-5.79*	i	i	i	i	i	i	i	i	i
Cc1cccc(CCNCc2c(C(=O)O)c(C)n(-c3ccccc3)c2C)c1	0.54	i	i	i	i	i	·	·	·	·	·	·
